M5 PAM: positive allosteric modulators of human muscarinic M5 receptor; activation, % at 3 µM; AID 624038; actives 0.3% (n = 360,000); CHO-K1 hM5, Fluo-8 calcium, ACh EC20 PAM; 0% = ACh EC20, 100% = ACh EC100;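 active = activation above the run cutoff, the mean activation of all test compounds plus 3 SD, cut at about 18% in these data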
Target sequence (P08912 whole entry, looked up): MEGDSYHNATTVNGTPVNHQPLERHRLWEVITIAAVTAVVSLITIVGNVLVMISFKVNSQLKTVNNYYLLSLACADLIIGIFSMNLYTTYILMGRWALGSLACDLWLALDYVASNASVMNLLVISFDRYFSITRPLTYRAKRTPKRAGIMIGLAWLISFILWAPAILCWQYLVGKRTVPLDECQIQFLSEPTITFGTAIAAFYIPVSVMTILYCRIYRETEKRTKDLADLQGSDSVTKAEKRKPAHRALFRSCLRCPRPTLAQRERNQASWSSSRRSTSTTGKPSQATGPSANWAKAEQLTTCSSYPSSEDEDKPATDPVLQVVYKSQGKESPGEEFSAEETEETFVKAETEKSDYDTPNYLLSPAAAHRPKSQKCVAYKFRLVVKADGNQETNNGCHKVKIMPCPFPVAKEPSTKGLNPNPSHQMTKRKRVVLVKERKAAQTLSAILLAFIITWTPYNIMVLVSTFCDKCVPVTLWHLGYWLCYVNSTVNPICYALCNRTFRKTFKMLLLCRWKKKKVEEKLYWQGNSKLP
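Measured by: Fluo-8 calcium fluorescence; material: human M5 receptor in CHO-K1 cells; schedule: Post-acetylcholine fluorescence recording 140 s; benchmarks: low control EC20 acetylcholine (0%), high control EC100 acetylcholine (100%); read-out: Max/basal fluorescence ratio as % of EC20–EC100 ACh window; compound: single dose, 3 µM nominal final test concentration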
CHRM4 agonist: agonists of human muscarinic M4 receptor (CHRM4); P08173; CHO-K1 hM4/Gqi5, Fluo-8 calcium fluorescence; vehicle 0%, full acetylcholine response 100%; activation, % at 3 µM; actives 0.14% (n = 360,000); AID 624127;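 active = activation above the run mean over all test wells plus 3 SD, cut at about 32% in these data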;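 note: peak over basal fluorescence ratio per well then scaled between controls; 0% = DMSO wells and 100% = acetylcholine at EC100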
CHRM5 agonist: CHRM5 agonism in calcium assay | P08912 | CHO-K1 hM5 cells, Fluo-8 calcium fluorescence; 0% DMSO wells, 100% maximal acetylcholine response | activation, % at 3 µM | actives 0.19% (n = 360,000);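 active = activation above the run's mean over test compounds plus 3 SD, cut at about 23% in these data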;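 note: signal is peak over basal fluorescence ratio across the kinetic read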
M5 antag: blocks acetylcholine activation of human M5 receptor; P08912; CHO-hM5 cells, Fluo-8 calcium fluorescence, ACh EC80; inhibition, % at 3 µM; actives 0.59% (n = 360,000);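 active = inhibition above a per-plate cutoff, the mean of that plate's test compounds plus 3 SD, cut at about 27% in these data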;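 note: 0% = acetylcholine EC80 with DMSO and 100% = DMSO without agonist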
CHRM4 antagonist: CHRM4 antagonism in calcium assay; P08173; actives 0.73% (n = 360,000); inhibition, % at 3 µM; CHO-hM4 cells, ACh EC80, Fluo-8 calcium fluorescence;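 active = inhibition above its plate's cutoff, the mean inhibition of sample wells plus 3 SD, cut at about 27% in these data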;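 note: 0% = acetylcholine EC80 with DMSO and 100% = DMSO without agonist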
M4 PAM: positive allosteric modulators of human muscarinic M4 receptor; actives 0.4% (n = 360,000); CHO-K1 hM4/Gqi5, Fluo-8 calcium fluorescence, ACh EC20; 0% = ACh EC20, 100% = maximal ACh; activation, % at 3 µM; P08173; AID 624126;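 active = activation above its plate's cutoff, the mean activation of sample wells plus 3 SD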
Starred values were filed as active, the others as inactive. Rows were chosen to be rich in hits. Some 1.8% of all compounds tested hit in one or more screens of this group.

SMILES	M5 PAM	CHRM4 agonist	CHRM5 agonist	M5 antag	CHRM4 antagonist	M4 PAM
O=C(Cc1ccc(Cl)cc1)c1c[nH]c(C(=O)NCCCN2CCOCC2)c1	10.9	0.5	-3.9	0.1	2.6	-0.4
COc1ccc(-n2nnnc2C(c2cccs2)N2CCN(C/C=C/c3ccccc3)CC2)cc1 (stereo unspecified)	-22.5	0.3	-6.8	46.9*	15.4	-14.2
CN1CCC(=C2c3ccccc3CCc3sccc32)CC1	-18.2	5.0	0.2	98.8*	99.2*	-17.4
CC1(C)CC(=O)C=C(Nc2ccc([N+](=O)[O-])cc2)C1	1.2	1.0	-1.6	7.3	9.5	-7.2
Cc1ccc(C)c(S(=O)(=O)N2CCN(C(=O)c3cncc(Br)c3)CC2)c1	-6.9	2.2	-2.5	12.1	7.0	-9.3
Cc1nc(CCNS(=O)(=O)c2cccnc2)cs1	5.9	0.2	1.4	-3.6	13.1	-5.0
O=C(N/N=C/c1cccnc1)c1cc(O)c(O)c(O)c1	2.5	0.7	-2.4	2.9	-4.7	2.3
CCOC(=O)c1ccc(NC(=O)CSc2nnc(-c3cccs3)n2CC)cc1	-1.9	1.4	2.6	0.9	-1.8	11.6
CCn1c(=O)c([N+](=O)[O-])c(N2CCOCC2)c2ccccc21	7.2	0.4	-1.8	-4.2	4.3	3.0
Cc1ccnc(NS(=O)(=O)c2ccc(NC(=O)c3ccc(S(=O)(=O)N4CC(C)OC(C)C4)cc3)cc2)n1 (stereo unspecified)	4.8	0.5	-3.7	-7.0	-6.1	8.9
COCCN1C(=O)CCC1(C)C(=O)NC1CCCC1 (stereo unspecified)	0.8	0.6	0.0	-4.4	-14.7	3.5
COCCCNC(=O)c1ccc2nc(Cc3ccc(OC)cc3)oc2c1	-2.2	1.9	1.7	8.9	36.6*	-15.1
Fc1ccc(-n2c(-c3cc(C4CC4)[nH]n3)n[nH]c2=S)cc1Cl	19.4*	0.8	2.8	-20.4	-1.4	12.3
CCc1ccc2c(c1)/C(=C/C(=O)c1cccs1)C(=O)N2	6.9	5.4	24.6*	18.0	22.7	-18.7
O=C(c1ccccc1F)N1CCC2CC1c1cc(N3CCCCC3)ccc12 (stereo unspecified)	-1.6	4.1	0.6	-9.7	1.9	-8.4
C#Cc1ccc([C@H]2C=C(C(=O)NCc3ccccc3)O[C@@H](OCC)[C@@H]2CCCO)cc1	-39.9	1.8	-10.9	34.3*	-5.4	-6.4
CN1C(=O)N(c2ccc(Cl)cc2)C(C)(O)CC1(C)C (stereo unspecified)	24.7*	-0.7	-1.6	18.0	-5.0	-8.4
Cc1cc(C)c(C#N)c(SCc2nnc(-c3ccccc3[N+](=O)[O-])o2)n1	-21.0	24.3	-2.4	46.7*	7.2	-15.8
O=C(Oc1ccc(N2C(=O)C3C4CCC(C4)C3C2=O)cc1)c1ccco1 (stereo unspecified)	-4.3	1.5	-4.0	13.3	1.3	1.3
CCc1nnc(SCc2ccc(C(=O)OC)o2)n1N	19.2*	1.9	2.4	-9.9	-6.7	12.3
COCCCNC(=O)/C(C#N)=C/c1c(N2CCN(c3ccc(OC)cc3)CC2)nc2c(C)cccn2c1=O	-9.7	11.0	-1.9	31.1*	-6.5	-11.6
CN(CC(=O)NCc1ccco1)CC(=O)Nc1c(Cl)cccc1Cl	18.2*	2.3	4.6	-7.7	-12.4	13.4
OC1(C#CCN2CCCC2)c2ccccc2-c2ccccc21	-31.8	0.9	-21.0	51.2*	47.5*	-55.8
O=C(CCCN1C(=O)c2ccccc2C1=O)Nc1ccc(S(=O)(=O)N2CCOCC2)cc1	-6.1	2.2	-4.1	7.0	27.5*	11.2
O=C(Nc1cccc(NC(=O)c2ccco2)n1)c1ccco1	-10.8	3.1	-1.0	11.4	1.5	-1.5
SMILES	M5 PAM	CHRM4 agonist	CHRM5 agonist	M5 antag	CHRM4 antagonist	M4 PAM
CCCNS(=O)(=O)c1ccc(CCC(=O)Nc2cc(Cl)ccc2Oc2ccccc2)cc1	-19.2	9.1	-0.3	29.3*	42.9*	-19.6
CCNC(=S)NC1CC2CCCC(C1)N2CCc1ccccc1 (stereo unspecified)	-33.9	0.5	-23.3	69.2*	37.5*	-15.0
Cc1ccc(S(=O)(=O)c2nc(/C=C/c3ccccc3)oc2N2CCC(C(N)=O)CC2)cc1	-4.3	1.5	1.8	6.6	1.7	5.3
COc1ccccc1CN1CCC(CNS(=O)(=O)c2cc(-c3onc(C)c3C)ccc2OC)CC1	-13.5	2.4	-8.9	15.1	42.3*	-22.6
CCN(CC)CCCN(C(=O)c1cccc(C)c1)c1nc(-c2ccc(OC)cc2)cs1	-11.2	16.2	-22.2	15.8	35.3*	65.0*
CCCC(=O)Nc1ccc(C(=O)NNC(=S)NC(=O)c2cccs2)cc1	-0.7	0.1	0.8	-2.3	-8.6	12.6
C[N+]1(C)CCCC(OC(=O)C(O)(c2ccccc2)c2ccccc2)C1 (stereo unspecified)	-18.6	0.0	-1.6	98.9*	98.6*	-16.8
CC(=O)N1CCc2cc(S(=O)(=O)NC(CC(C)C)C(=O)N3CCc4ccccc4C3)ccc21 (stereo unspecified)	-2.7	1.5	-5.1	1.4	29.1*	32.4*
CN(C)CC#CCOC(c1ccccc1)c1ccccc1	-34.8	-0.1	-16.9	26.3	27.2*	-23.6
CCc1nnc(NC(=O)CN2CCN(Cc3ccccc3Cl)CC2)s1	8.1	0.1	3.0	-3.7	-5.3	-1.6
Cc1cc(C)c2c(N)c(C(=O)NC3CC3)sc2n1	2.6	56.1*	-0.5	0.9	66.8*	34.0*
Cc1ccc(CSC(Nc2ccc(F)cc2)=C(C#N)C#N)cc1	-16.5	7.6	5.9	31.0*	24.0	-8.8
CC1=C(C(=O)N2CCOCC2)CC(CC(=O)NCCc2ccccn2)C(=O)N1CCC1=CCCCC1 (stereo unspecified)	-3.4	0.3	1.2	6.0	-2.6	-1.7
Cc1cccc(C(=O)NC(=S)NNC(=O)c2ccc(Cl)cc2)c1	-21.2	132.5*	89.8*	30.5*	39.6*	-17.1
Cc1cc(C(=O)NC2CC(C)(C)Cc3c2cnn3-c2ccc(F)cc2)no1 (stereo unspecified)	1.0	0.1	4.3	-5.2	2.9	1.6
Cc1cccc(CSC(Nc2ccc(F)cc2)=C(C#N)C#N)c1	-15.1	11.2	6.4	29.5*	18.1	-13.6
Cc1ccc(S(=O)(=O)N2CCN(C(=O)Cn3nc(C)c([N+](=O)[O-])c3C)CC2)c(C)c1	-3.7	4.6	-5.8	-9.8	-21.2	2.6
O=C(O)/C=C/c1cn(Cc2ccccc2Cl)nc1-c1ccccc1	19.8*	2.4	0.2	-3.6	-11.9	-3.2
Cc1c(C(=O)N2CCOCC2)sc(NC(=O)c2ccccc2F)c1C#N	7.2	1.8	-0.7	6.4	16.9	-8.8
O=C(O)/C=C/C(=O)NCc1ccccn1	21.4*	0.9	0.8	1.1	-10.8	6.7
O=c1[nH]c(C2CCN(S(=O)(=O)c3cccc([N+](=O)[O-])c3)CC2)nc2c1nnn2Cc1ccccc1	2.6	0.9	-1.9	7.9	55.1*	-20.5

Screening data as filed in PubChem.
